Where two headings read alike, the source gives them in different places.
Assays:
[1] = test system: BJ-1 normal human skin fibroblast cells; assay: Cytotoxicity on normal cells, LDH release assay, BJ-1; assay type: cell-based; conditions: for IC50: Homo sapiens, Skin fibroblast, 48 h, read-out: IC50 (μM) ± SD BJ-1; for toxic activity on healthy cells BJ-1: BJ-1 normal cells, LDH assay
In short: (§1)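 Cells were kept in RPMI-1640 with 10% heat-inactivated FBS and penicillin/streptomycin at 37 °C in 5% CO2. They were seeded at 1 × 10^4 per well, grown 18 h, then exposed to graded concentrations for 48 h, with doxorubicin as positive control. LDH was read in supernatant and in Triton X-100 lysate by kinetic A340 over 1 min, using pH 7.5 phosphate with 4.6 mM pyruvate and 0.4 mg mL−1 NADH. % release = released/total. Three experiments in triplicate; IC50 by probit analysis.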

[2] = test system: MCF-7 (human breast adenocarcinoma) cells; assay: Antiproliferative activity, LDH release assay, MCF-7; assay type: cell-based; conditions: MCF7, 48 h, read-out: IC50 (μM) ± SD MCF-7
In short: as §1

[3] = test system: HCT-116 (human colorectal carcinoma) cells; assay: Antiproliferative activity, LDH release assay, HCT-116; assay type: cell-based; conditions: HCT-116, 48 h, read-out: IC50 (μM) ± SD HCT-116
In short: as §1

[4] = biological target: ERK1 (extracellular signal-regulated kinase 1) (Homo sapiens, UniProt P27361); assay: ERK1 kinase assay; assay type: biochemical
[5] = test system: Ehrlich ascites carcinoma (EAC) cells; assay: Ehrlich ascites carcinoma; assay type: in vivo, female BALB/c mice; conditions: EAC-bearing mice; for Avg. volume of ascitic fluid (mL) [packed cell volume] / Viable cell count (×10^6 cells per mL) / Cell-growth inhibition (%): i.p. 2 mg kg^−1 × 2 weeks; for Avg. volume of ascitic fluid (mL) [packed cell volume]: EAC control 10.5; for Viable cell count (×10^6 cells per mL): trypan blue, EAC control 33; for Cell-growth inhibition (%): vs EAC control viable cell count; for total volume of collected ascitic fluid: i.p. 2 mg kg^−1 twice weekly × 2 weeks
In short: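 Female BALB/c mice (25 ± 3 g) received 1 × 10^6 EAC cells i.p. in 100 μL PBS (>95% trypan-blue viability). On day 3, mice were grouped (n = 8). Dosing was i.p.: test compound 2 mg kg−1 twice weekly × 2 weeks, DMSO vehicle, or doxorubicin 2 mg kg−1 once weekly. Endpoint: ascitic volume measured, fluid spun 1200×g for 10 min, viable cells counted by 0.4% trypan blue on a hemocytometer. Growth inhibition = (control − treated)/control × 100.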

[6] = biological target: epidermal growth factor receptor (EGFR) (Homo sapiens, UniProt P00533); assay: EGFR kinase inhibition assay; assay type: biochemical
[7] = test system: Ehrlich solid carcinoma (ESC); assay: Ehrlich solid carcinoma; assay type: in vivo, male BALB-c mice; conditions: intratumoral 2 mg kg^−1, two doses weekly for two weeks
[8] = biological target: histone deacetylase 1 (HDAC1) (Homo sapiens, UniProt Q13547); assay: Fluorogenic HDAC1 inhibition assay; assay type: biochemical
MCF-7 cells [9] = assay: Apoptosis assay, Annexin V-FITC/PI flow cytometry; assay type: cell-based, human; conditions: MCF-7, 48 h
MCF-7 cells [10] = assay: Cell-cycle analysis by flow cytometry; assay type: cell-based, human; conditions: MCF-7, 48 h; control 10.98%

Chain of ERK1 (extracellular signal-regulated kinase 1) (P27361 whole entry): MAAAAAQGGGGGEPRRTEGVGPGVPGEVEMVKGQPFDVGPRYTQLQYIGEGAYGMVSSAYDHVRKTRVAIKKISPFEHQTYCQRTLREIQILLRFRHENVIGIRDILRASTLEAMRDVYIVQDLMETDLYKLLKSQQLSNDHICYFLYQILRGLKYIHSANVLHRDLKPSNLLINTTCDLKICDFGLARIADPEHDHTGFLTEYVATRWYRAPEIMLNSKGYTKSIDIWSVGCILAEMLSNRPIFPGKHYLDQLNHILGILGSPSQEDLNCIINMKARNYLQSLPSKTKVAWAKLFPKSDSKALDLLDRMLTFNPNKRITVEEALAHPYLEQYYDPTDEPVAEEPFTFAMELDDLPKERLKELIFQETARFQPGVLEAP
Chain of histone deacetylase 1 (HDAC1) (Q13547 whole entry): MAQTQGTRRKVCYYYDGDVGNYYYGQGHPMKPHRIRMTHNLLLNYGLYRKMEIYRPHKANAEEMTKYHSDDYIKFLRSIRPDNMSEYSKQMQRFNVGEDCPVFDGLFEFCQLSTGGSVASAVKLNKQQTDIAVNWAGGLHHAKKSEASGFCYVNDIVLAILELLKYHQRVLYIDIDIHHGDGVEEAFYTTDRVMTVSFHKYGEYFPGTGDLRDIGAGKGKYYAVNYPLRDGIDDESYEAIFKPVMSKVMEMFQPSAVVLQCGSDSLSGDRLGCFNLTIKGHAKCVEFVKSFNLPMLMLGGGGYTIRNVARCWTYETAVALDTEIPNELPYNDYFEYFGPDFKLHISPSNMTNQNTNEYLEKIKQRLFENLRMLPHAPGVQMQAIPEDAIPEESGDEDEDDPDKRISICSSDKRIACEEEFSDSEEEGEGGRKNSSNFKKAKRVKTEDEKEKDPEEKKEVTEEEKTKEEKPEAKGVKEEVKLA
Chain of epidermal growth factor receptor (EGFR) (P00533 25-1210): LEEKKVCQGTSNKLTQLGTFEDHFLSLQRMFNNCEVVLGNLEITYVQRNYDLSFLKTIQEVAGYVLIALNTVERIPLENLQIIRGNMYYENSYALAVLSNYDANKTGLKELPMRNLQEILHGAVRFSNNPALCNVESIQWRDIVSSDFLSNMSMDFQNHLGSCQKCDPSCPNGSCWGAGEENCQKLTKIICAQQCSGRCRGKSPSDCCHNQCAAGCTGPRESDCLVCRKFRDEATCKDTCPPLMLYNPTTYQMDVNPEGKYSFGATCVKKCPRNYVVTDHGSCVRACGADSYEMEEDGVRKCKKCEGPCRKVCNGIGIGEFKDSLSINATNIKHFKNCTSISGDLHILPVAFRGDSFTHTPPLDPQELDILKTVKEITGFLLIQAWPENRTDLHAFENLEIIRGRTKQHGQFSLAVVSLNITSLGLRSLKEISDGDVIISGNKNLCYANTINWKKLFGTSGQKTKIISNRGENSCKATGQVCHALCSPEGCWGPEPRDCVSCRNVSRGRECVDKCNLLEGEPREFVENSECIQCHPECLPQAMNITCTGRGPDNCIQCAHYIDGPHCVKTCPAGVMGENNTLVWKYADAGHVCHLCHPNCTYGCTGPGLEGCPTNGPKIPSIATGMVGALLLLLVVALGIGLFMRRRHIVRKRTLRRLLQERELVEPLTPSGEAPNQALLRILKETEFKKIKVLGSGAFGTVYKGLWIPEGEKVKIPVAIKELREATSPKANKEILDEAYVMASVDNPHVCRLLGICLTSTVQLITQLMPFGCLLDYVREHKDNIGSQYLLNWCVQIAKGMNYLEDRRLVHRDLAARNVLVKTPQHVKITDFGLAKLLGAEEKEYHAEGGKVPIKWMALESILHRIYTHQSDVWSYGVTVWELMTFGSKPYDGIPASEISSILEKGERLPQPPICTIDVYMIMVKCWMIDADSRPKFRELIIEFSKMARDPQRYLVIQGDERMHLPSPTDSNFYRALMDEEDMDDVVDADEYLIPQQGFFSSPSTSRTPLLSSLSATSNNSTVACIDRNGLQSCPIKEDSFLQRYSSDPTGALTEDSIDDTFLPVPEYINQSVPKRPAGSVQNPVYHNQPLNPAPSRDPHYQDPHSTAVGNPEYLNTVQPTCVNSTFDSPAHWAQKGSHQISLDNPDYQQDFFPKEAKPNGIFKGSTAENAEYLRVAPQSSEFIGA

Compound	IC50 [2] [µM]	IC50 [3] [µM]	IC50 [1] [µM]	further results
CCn1c(C)c(N=Nc2ccc(Br)cc2)sc1=NN=C(C)c1c(O)c2ccccc2oc1=O [3o, 3-(-1-((-5-(-(4-Bromophenyl)diazenyl)-3-ethyl-4-methylthiazol-2(3H)-ylidene)hydrazono)ethyl)-4-hydroxy-2H-chromen-2-one]	22.9 ± 2.3	29.8 ± 2.5	> 500	toxic activity on healthy cells BJ-1 [1]: non-significant toxic activities
CCn1c(C)c(N=Nc2ccc([N+](=O)[O-])cc2[N+](=O)[O-])sc1=NN=C(C)c1c(O)c2ccccc2oc1=O [3f, 3-(-1-((-5-(-(2,4-Dinitrophenyl)diazenyl)-3-ethyl-4-methylthiazol-2(3H)-ylidene)hydrazono)ethyl)-4-hydroxy-2H-chromen-2-one]	2.6 ± 0.1	2.9 ± 0.2	25.6 ± 2.5	–
CC(=NN=c1[nH]c(C)c(N=Nc2ccc([N+](=O)[O-])cc2[N+](=O)[O-])s1)c1c(O)c2ccccc2oc1=O [3d, 3-(-1-((-5-(-(2,4-Dinitrophenyl)diazenyl)-4-methylthiazol-2(3H)-ylidene)hydrazono)ethyl)-4-hydroxy-2H-chromen-2-one]	5.1 ± 0.2	2.8 ± 0.1	26.7 ± 2.3	–
Cc1cc(Nc2ncc3c(n2)N(C)C(=O)N(c2cc(NC(=O)c4cccc(C(F)(F)F)c4)ccc2C)C3)n(C)n1 [pluripotin, reference compound]	–	–	–	IC50 ([4]; read-out: ERK inhibition IC50): 0.171 ± 0.006 µM
COc1ccc(N=Nc2sc(=NN=C(C)c3c(O)c4ccccc4oc3=O)[nH]c2C)cc1 [3a, 4-Hydroxy-3-(-1-((-5-(-(4-methoxyphenyl)diazenyl)-4-methylthiazol-2(3H)-ylidene) hydrazono)ethyl)-2H-chromen-2-one]	3.1 ± 0.1	3.2 ± 0.1	24.8 ± 2.1	–
COc1cccc2c1C(=O)c1c(O)c3c(c(O)c1C2=O)C[C@@](O)(C(=O)CO)C[C@@H]3O[C@H]1C[C@H](N)[C@H](O)[C@H](C)O1 [Doxorubicin, reference compound]	5.6 ± 0.3	6.5 ± 0.5	32.1 ± 3.1	Avg. volume of ascitic fluid (mL) [packed cell volume] [5]: 4 mL; Viable cell count (×10^6 cells per mL) [5]: 9 ×10^6 cells per mL; Cell-growth inhibition (%) [5]: 72.72%
CCn1c(C)c(N=Nc2ccc(F)cc2)sc1=NN=C(C)c1c(O)c2ccccc2oc1=O [3i, 3-(-1-((-3-Ethyl-5-(-(4-fluorophenyl)diazenyl)-4-methylthiazol-2(3H)-ylidene)hydrazono)ethyl)-4-hydroxy-2H-chromen-2-one]	3 ± 0.1	3.1 ± 0.2	34.3 ± 2.5	–
CC(=NN=c1[nH]c(C)c(N=Nc2ccc(Br)cc2)s1)c1c(O)c2ccccc2oc1=O [3m, 3-(-1-((-5-(-(4-Bromophenyl)diazenyl)-4-methylthiazol-2(3H)-ylidene)hydrazono)ethyl)-4-hydroxy-2H-chromen-2-one]	12.7 ± 1.1	33.8 ± 3.1	> 500	toxic activity on healthy cells BJ-1 [1]: non-significant toxic activities; late apoptosis (MCF-7 cells [9]; control 0.14%): 5.57%; early apoptosis (MCF-7 cells [9]; control 0.61%): 14.67%; necrosis (MCF-7 cells [9]; control 2.16%): 3.51%; IC50 [4]: 0.339 ± 0.013 µM; IC50 [6]: 0.08 ± 0.003 µM; tumor volume of Ehrlich solid carcinoma [7]: reduced to a level comparable to that of the doxorubicin group; IC50 [8]: 1.01 ± 0.034 µM; total volume of collected ascitic fluid [5]: significant reduction; Avg. volume of ascitic fluid (mL) [packed cell volume] [5]: 6 mL; Viable cell count (×10^6 cells per mL) [5]: 13 ×10^6 cells per mL; Cell-growth inhibition (%) [5]: 60.61%; cells in the G2/M phase (MCF-7 cells [10]): 29.71%
CC(=NN=c1[nH]c(C)c(N=Nc2ccc(F)cc2)s1)c1c(O)c2ccccc2oc1=O [3g, 3-(-1-((-5-(-(4-Fluorophenyl)diazenyl)-4-methylthiazol-2(3H)-ylidene)hydrazono)ethyl)-4-hydroxy-2H-chromen-2-one]	2.9 ± 0.2	2.8 ± 0.2	30.6 ± 3.3	–
CCn1c(C)c(N=Nc2ccc(OC)cc2)sc1=NN=C(C)c1c(O)c2ccccc2oc1=O [3c, 3-(1-((-3-Ethyl-5-(-(4-methoxyphenyl)diazenyl)-4-methylthiazol-2(3H)-ylidene) hydrazono)ethyl)-4-hydroxy-2H-chromen-2-one]	2.6 ± 0.1	3.1 ± 0.1	27 ± 2.1	–

Continued, in another order:

IC50 [2] [µM]	IC50 [3] [µM]	Compound	IC50 [1] [µM]	further results
3.1 ± 0.2	12.7 ± 1.2	CC(=NN=c1[nH]c(C)c(N=Nc2ccc(Cl)cc2)s1)c1c(O)c2ccccc2oc1=O [3j, 3-(-1-((-5-(-(4-Chlorophenyl)diazenyl)-4-methylthiazol-2(3H)-ylidene)hydrazono)ethyl)-4-hydroxy-2H-chromen-2-one]	27 ± 2.3	–
5 ± 0.2	2.6 ± 0.1	COc1ccc(N=Nc2sc(=NN=C(C)c3c(O)c4ccccc4oc3=O)n(C)c2C)cc1 [3b, 4-Hydroxy-3-(-1-((-5-(-(4-methoxyphenyl)diazenyl)-3,4-dimethylthiazol-2(3H)-ylidene) hydrazono)ethyl)-2H-chromen-2-one]	27 ± 2.2	–
2.8 ± 0.2	3 ± 0.2	CC(=NN=c1sc(N=Nc2ccc(F)cc2)c(C)n1C)c1c(O)c2ccccc2oc1=O [3h, 3-(-1-((-5-(-(4-Fluorophenyl)diazenyl)-3,4-dimethylthiazol-2(3H)-ylidene)hydrazono)ethyl)-4-hydroxy-2H-chromen-2-one]	27.5 ± 2.5	–
12.3 ± 1.2	31.8 ± 3.3	CC(=NN=c1sc(N=Nc2ccc(Br)cc2)c(C)n1C)c1c(O)c2ccccc2oc1=O [3n, 3-(-1-((-5-(-(4-Bromophenyl)diazenyl)-3,4-dimethylthiazol-2(3H)-ylidene)hydrazono)ethyl)-4-hydroxy-2H-chromen-2-one]	> 500	toxic activity on healthy cells BJ-1 [1]: non-significant toxic activities; IC50 [6]: 0.35 ± 0.011 µM; tumor volume of Ehrlich solid carcinoma [7]: more significant in the group administered with compound 3m than in the group administered with compound 3n; IC50 [8]: 3.88 ± 0.131 µM; total volume of collected ascitic fluid [5]: significant reduction; Avg. volume of ascitic fluid (mL) [packed cell volume] [5]: 8 mL; Viable cell count (×10^6 cells per mL) [5]: 22 ×10^6 cells per mL; Cell-growth inhibition (%) [5]: 33.33%
5.4 ± 0.3	11.6 ± 1.1	CC(=NN=c1sc(N=Nc2ccc(Cl)cc2)c(C)n1C)c1c(O)c2ccccc2oc1=O [3k, 3-(-1-((-5-(-(4-Chlorophenyl)diazenyl)-3,4-dimethylthiazol-2(3H)-ylidene)hydrazono)ethyl)-4-hydroxy-2H-chromen-2-one]	25.8 ± 2.1	–
4.8 ± 0.3	2.8 ± 0.1	CCn1c(C)c(N=Nc2ccc(Cl)cc2)sc1=NN=C(C)c1c(O)c2ccccc2oc1=O [3l, 3-(-1-((-5-(-(4-Chlorophenyl)diazenyl)-3-ethyl-4-methylthiazol-2(3H)-ylidene)hydrazono)ethyl)-4-hydroxy-2H-chromen-2-one]	26.2 ± 2.4	–
